Among the data in ChEMBL document CHEMBL4513216, “Probing the Open Global Health Chemical Diversity Library for Multistage-Active Starting Points for Next-Generation Antimalarials” (ACS Infect Dis, 2020) are cytotoxicity values, retold here.

This data set in a line: Toxicity liver stage against HepG2, at 10uM. The format is cell-based. Further details: test concentration 10 uM, cell line HepG2-A16-CD81EGFP. The conditions noted are these: human, HepG2-A16-CD81EGFP cells; read-out: INHIBITION
An outline of the steps: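 Uninfected HepG2-A16-CD81EGFP cells, 3 × 10^3 per well, 1536-well, plated on prespotted compound at 10 μM final, parasite-free screening media added to match infected plates; puromycin 10 μM positive, DMSO 0.5% negative; run in parallel with 48 h PbLuc assay at 37 °C, 5% CO2; viability by CellTiter-Glo luminescence, normalized to controls.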
Consider `Cc1cccc(N2CCN(Cc3nc(CC4CC4)no3)CC2)n1`, for which the cytotoxicity at 10 µM was -10.1%. The result for `Cc1ccc2nc3n(c2c1)[C@@H](CNC(=O)c1ccncc1)COC3` reads -3.61%; that for `CC(C)NC(=O)c1nc(COc2ccc3c(c2)OCO3)no1`, -1.11%. The figure for `Cc1cccc(NC(=O)C2(n3cnnn3)CCCCC2)n1` is -1.05%; for `CCC(CNC(C)=O)(OC)c1ccccc1` (stereo not given) it is 1.97%. The figure for `O=C(C1CC1)N1CC[C@H]2C(=O)N(c3ccsc3)CCO[C@H]2C1` is 9.85%.

Regarding `Cc1nc(COCc2cnc3n2CCN(C(=O)C2CC2)C3C)cs1` (stereo not given), the cytotoxicity at 10 µM stood at 11.4%.

As for `Cc1nnc(N2CCCC3(CN(c4cccc(F)c4)CCO3)C2)o1` (stereo not given), the cytotoxicity at 10 µM was 0.777%. The result for `CCC1=N[C@@]2(CC[C@@H]3CN(S(=O)(=O)CC)C[C@@H]32)C(=O)N1CCOC` reads -0.211%; that for `CCCn1[nH]c(CNc2ccccc2)nc1=O`, 9.98%. The result for `NC(=O)C1CCN(C(=O)CCn2ccc3ccc(F)cc32)CC1` reads -6.83%; that for `COCCNC(=O)c1cc2c(s1)CCN2C(=O)c1ccccc1`, -12.9%.

As to `CCn1ccc(CNC(=O)c2cc(OC)cc(OC)c2)n1`, the cytotoxicity at 10 µM came out at 8.66%. The figure for `CN(C)C(=O)CN1CCCC(c2nccnc2-c2cccc(Cl)c2)C1` (stereo not given) is 4.21%; for `Cc1nc2cc(C3CCOCC3)nn2c(NCC2COCCO2)c1C` (stereo not given) it is 0.135%. The figure for `CC(=O)N1CCCCC[C@@H]2[C@@H]1[C@H](c1cccc(F)c1)CN2CCC(N)=O` is -1.08%; for `COC(=O)[C@H]1CN(C(=O)c2cscn2)C[C@@H]1c1ccc(F)cc1` it is -26.3%. The result for `Cc1cc(CN2CCC(C3Nc4ccccc4S(=O)(=O)N3)CC2)oc1C` (stereo not given) reads 4.22%; that for `Cn1nc(C2CN(C(=O)c3cccnc3)C2)c2nccnc21`, -21.7%.

Take `O=C(CCc1ccccc1)N1CCCC(c2n[nH]c3nccnc23)C1` (stereo not given): the cytotoxicity at 10 µM came to 20.9%. The figure for `NC(=O)C1(c2cnccn2)CCCN1Cc1cc2ccccc2o1` (stereo not given) is -1.19%. The result for `COc1ccccc1-c1nc(C(=O)N2CCOCC2)n2ccncc12` reads 11.9%; that for `CS(=O)(=O)N1CC2(CCN(C3CCCCC3)CC2)Cc2ccccc21`, 4.92%; that for `COc1ccc(SC(C)C(=O)N2CCC(O)CC2)cc1` (stereo not given), 0.887%.

As to `Cc1ccc(C(C)NC(=O)CCc2cnn(C)c2)cc1F` (stereo not given), the cytotoxicity at 10 µM is -0.348%. The figure for `CC(C)C1CCC(N2CCN(CCS(C)(=O)=O)CC2)CC1` (stereo not given) is 7.23%; for `CC1CCCCN1C(=O)c1ccc2c(c1)OCCCO2` (stereo not given) it is 9.62%; for `CNS(=O)(=O)c1cccc(C(C)NCc2ccncc2)c1` (stereo not given) it is -2.53%. The figure for `O=C(O)c1ccn(-c2ccccc2NS(=O)(=O)c2cccc(Cl)c2F)n1` is -3.36%; for `Cc1ccc(C2COCCN2C(=O)c2cccc(N(C)C)c2)o1` (stereo not given) it is 8.99%; for `Cc1ccn(-c2ccccc2NCc2cccnc2)n1` it is 0.508%.

As to `Cc1cc(C)n(C2CN(CC(=O)N(C)Cc3cnn(C)c3)C2)n1`, the cytotoxicity at 10 µM was -5.85%. As for `NC(=O)C(CNC(=O)Cc1ccsc1)Cc1ccc(F)cc1` (stereo not given), the cytotoxicity at 10 µM was determined as 9.21%. Regarding `Cn1cc(CCNC(=O)N2CCCC(Cc3nccn3C)C2)cn1` (stereo not given), the cytotoxicity at 10 µM was -4.52%. The figure for `Cc1cc(C)c(CNC(=O)C2COc3ccccc3C2)c(=O)[nH]1` (stereo not given) is -0.102%; for `CNC(=O)CN1CCC(OCC2CCCO2)CC1` (stereo not given) it is 1.99%. The figure for `CN(CCCc1cc(-c2ccc(F)cc2)n[nH]1)C(=O)CCn1cncn1` is -137%; for `CC1CCN(C(=O)CN2CCC(c3n[nH]c(C4CC4)n3)CC2)CC1` it is -0.297%; for `CC(C)CN1Cc2cccc(NC(=O)Cc3ccon3)c2C1` it is 4.86%. The figure for `CS(=O)(=O)CCOCCNc1cncc(Br)c1` is 1.83%; for `Cc1cc(CC(=O)NC2CCCN(Cc3ccccc3)C2=O)n[nH]1` (stereo not given) it is 3.5%; for `CCc1nc(CN2CCN(C(=O)COCc3ccccc3)CC2)no1` it is 2.41%. Take `Cn1cnc(S(=O)(=O)N2CCN(Cc3ccco3)CC2)c1Cl`: the cytotoxicity at 10 µM is -3.85%. On to `COC[C@@]12CCC[C@@H]1CN(C(=O)COC1CCCC1)C2`, for which the cytotoxicity at 10 µM is 4.35%. The figure for `CO[C@H]1CC[C@H]2[C@H]1OCCN2C(=O)CC1=CCCCC1` is 5.28%; for `O=C(c1cscn1)N1CCN2C[C@H](OCc3cccnc3)C[C@H]2C1` it is -7.62%; for `O=C(c1cn(CCN2CCCCC2)nn1)N1CCCCO1` it is -4.55%.

As for `COc1ccc(/C=C/CN2CCCC3(C2)CN(C)C(=O)O3)cc1` (stereo not given), the cytotoxicity at 10 µM was -2.67%.

Consider `CCCN1CCN(C(=O)c2ccc3nc(C)oc3c2)[C@H]2CS(=O)(=O)C[C@H]21`, for which the cytotoxicity at 10 µM was -23.2%. The result for `CCC[C@@H]1CN(C(=O)c2c(F)ccc(OC)c2F)C[C@H]1C(=O)O` reads 0.542%; that for `CN1CCC(N(CCc2ccccc2)C(=O)c2cc[nH]c2)CC1`, -1.14%; that for `Cc1ccc(CN(C)C(=O)C(C)n2ccnc2C(C)C)o1` (stereo not given), 5.99%. The figure for `Cc1ncc(C)c(N2Cc3cnn(Cc4ccc(F)cc4)c3C2)n1` is 3.3%; for `CCCc1nnc2sc(C3CCS(=O)(=O)CC3)nn12` it is 1.4%.

As to `O=c1cc(N2CCNCC2)cnn1CCc1ccc(F)cc1`, the cytotoxicity at 10 µM is -8.76%.

`Cc1cccc(-n2nc(CC(C)C)nc2CCn2ccc(=O)[nH]c2=O)c1`: the cytotoxicity at 10 µM is -3.7%. Regarding `CCS(=O)(=O)N1CC[C@@H]2[C@@H](CCC(=O)N2CCc2ccccc2)C1`, the cytotoxicity at 10 µM stood at 0.86%. The figure for `Cc1cccc(-n2nc(CC(C)C)nc2CCCC(N)=O)c1` is 3.4%; for `COc1ccc([C@@H]2CN(Cc3ccncc3)C[C@H]2N(C)C)cc1` it is -2.52%; for `Cc1cc(C)c2[nH]c(CN3CCCC(N4CCOCC4)C3)cc(=O)c2c1` (stereo not given) it is -1.78%. The result for `COc1ccc(-c2noc(Cn3cc4c(n3)CCC4)n2)c(OC)c1OC` reads 4.7%.

`CN(C)C(C(=O)N1CCSCC1)c1ccccc1F` (stereo not given): the cytotoxicity at 10 µM was 0.32%. For `Cc1nn(C)c2nc(N(Cc3ccccc3)CC3CCCO3)sc12` (stereo not given), the cytotoxicity at 10 µM was found to be 8.15%.

For the molecule `COCCN1CCN(C(=O)c2ccc(COC)o2)[C@H]2CS(=O)(=O)C[C@H]21`, the cytotoxicity at 10 µM was -6.15%. The figure for `N#Cc1cccc(N2CCOC3(CNCCOC3)C2)n1` (stereo not given) is 2.61%; for `CC(C)c1nccc(CN2CCC(O)(CN3CCCCC3)C2)n1` (stereo not given) it is -1.95%. The result for `CC(C)c1cc(N(C)Cc2cc(C3CC3)on2)n2nccc2n1` reads 4.28%; that for `CO[C@@]1(C)C[C@@H](O)C12CCN(C(=O)C1(c3ccccc3F)CC1)CC2`, 3.47%. Take `CCC(NC(=O)C(C)(C)C)c1ccccc1C` (stereo not given): the cytotoxicity at 10 µM is 2.3%. `Cc1nc(N[C@H]2COC[C@@H]2N2CCCC2)c2cnn(C)c2n1`: the cytotoxicity at 10 µM is -1.42%. The result for `COc1ccc(C(C(=O)O)N2CCCN(C3CCCCC3)CC2)cn1` (stereo not given) reads 13.3%; that for `CNCC(=O)N1CCCC(c2cccc(Nc3nc(C)cc(C)n3)n2)C1` (stereo not given), -5.07%. The result for `Cc1cnccc1CN1C[C@@H](O)[C@H](Oc2cccc(F)c2)C1` reads 2.21%. Consider `Cc1ccccc1-c1cncc(C2CCN(C(C)C)CC2)n1`, for which the cytotoxicity at 10 µM turned out to be 1.2%.

With `CC(NC(=O)NCCCn1cncn1)c1ccncc1` (stereo not given), the cytotoxicity at 10 µM is -15.9%. The figure for `Cc1cccc(OCCN2CCN(Cc3cnn(CCO)c3)CC2)c1` is -5.16%.

With `CC(C)n1ccnc1CN1CCCN(C(=O)c2ncccc2O)CC1`, the cytotoxicity at 10 µM is -3.45%.

As for `CC(C)Cc1noc(CN2CCN(S(C)(=O)=O)CC2)n1`, the cytotoxicity at 10 µM amounted to 5.51%. The figure for `CNS(=O)(=O)c1ccc(C(=O)NCCNc2ncccn2)cc1` is -5.95%; for `CC(C)c1noc(CCC(=O)NCC2CCS(=O)(=O)C2)n1` (stereo not given) it is 5.7%; for `CN(C)CC1CN(Cc2coc(-c3cccs3)n2)CCO1` (stereo not given) it is 4.48%. The figure for `CNc1snc(C)c1C(=O)N1CCCC(n2nc(C)cc2C)C1` (stereo not given) is -2.74%; for `CCn1cc(NC(=O)NCc2ccc3c(c2)OCCO3)cn1` it is -7.71%; for `Cc1ccc(-c2ccccc2CC2CNCCNC2=O)c(C)c1` (stereo not given) it is -1.18%. `Cc1cccc(CN2CC[C@H]3OCC[C@@]3(C(=O)N3CCCO3)C2)n1`: the cytotoxicity at 10 µM came out at 0.886%.

Regarding `COc1cc(N2CCc3ncnc(-c4ccncc4)c3CC2)ncn1`, the cytotoxicity at 10 µM came out at 9.85%. The figure for `O=C1COC2(CCN(Cc3nccs3)CC2)CN1CC1CC1` is 4.38%; for `Cn1cnc2c(N3CCCC3)nc(C3CCNCC3)cc21` it is -9.74%; for `CN(C)S(=O)(=O)N1CC[C@H]2OCC[C@@]2(COc2cccnc2)C1` it is 11.2%.

For `CCOCC1CN(Cc2ccc(OC)cc2)Cc2nn(CC3CC3)cc21` (stereo not given), the cytotoxicity at 10 µM amounted to 18%. The result for `O=C(c1cnccn1)N1CCc2ncnc(-c3cccnc3)c2CC1` reads -3.8%; that for `CN(C)[C@@H]1CCN(S(=O)(=O)c2cn(C)cn2)[C@H]1Cc1cccnc1`, 9.79%; that for `CCc1ncnc2c1CCN(CCOC)CC2`, 5.19%. The figure for `CNC(=O)[C@H]1C[C@H]2OCC[C@H]2N(Cc2ccc(F)cc2)C1` is 3.42%. The figure for `O=C(Nc1ccccc1)N1C[C@@H]2CC[C@H]1CN(Cc1ccccc1)C2` is 1.93%.
